Active and inactive are the calls of the source. The calls are words filed in the database; no cut-off is given here.
Assays:
OVCAR-5 [1] = test: Cytotoxicity against human OVCAR5 cells after 96 hrs by Alamar blue method; assay type: functional, cell-based; settings: OVCAR-5, 96 h
Procedure, shortened: (§1)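 Cells were exposed to compound continuously for 96 h, and viability was read by Alamar blue. The IC50 is the mean with standard deviation of three independent experiments.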

DNA [2] = test: Binding affinity to calf thymus DNA assessed as thermal denaturation temperature at 20 uM after 72 hrs; assay type: nucleic-acid assay; settings: Bos taurus
DNA [3] = test: Binding affinity to calf thymus DNA assessed as thermal denaturation temperature at 20 uM after 4 hrs; assay type: nucleic-acid assay; settings: Bos taurus
DNA [4] = test: Binding affinity to calf thymus DNA assessed as thermal denaturation temperature at 20 uM after 18 hrs; assay type: nucleic-acid assay; settings: Bos taurus
LOX IMVI [5] = test: Cytotoxicity against human LOXIMVI cells after 96 hrs by Alamar blue method; assay type: functional, cell-based; procedure, shortened: as §1
LOX IMVI [6] = test: Cytotoxicity against human LOXIMVI cells after 24 hrs by Alamar blue method; assay type: functional, cell-based
LOX IMVI [7] = test: Cytotoxicity against human LOXIMVI cells at 1 uM after 96 hrs by Alamar blue method; assay type: functional, cell-based
OVCAR-5 [8] = test: Cytotoxicity against human OVCAR5 cells at 1 uM after 96 hrs by Alamar blue method; assay type: functional, cell-based

ΔTm (DNA [2]) [°C] | ΔTm (DNA [3]) [°C] | ΔTm (DNA [4]) [°C] | SMILES | IC50 (OVCAR-5 [1]) [µM] | IC50 (LOX IMVI [5]) [µM] | IC50 (LOX IMVI [6]) [µM] | Activity (LOX IMVI [7]) | Activity (OVCAR-5 [8])
0.2 | 0.2 | 0.2 | CCOC(=O)c1cc2ccc(N(CC)CC)cc2oc1=O | > 10 | > 10 | – | – | –
1 | 0.7 | 0.9 | CCN(CC)c1ccc2cc(C(=O)NCCCCNC(=O)CCOc3cc4c(cc3OC)C(=O)N3CCC[C@H]3C=N4)c(=O)oc2c1 | > 10 | > 10 | – | – | –
2.9 | 1.4 | 2 | CCN(CC)c1ccc2cc(C(=O)NCCCCCCCCOc3cc4c(cc3OC)C(=O)N3CCC[C@H]3C=N4)c(=O)oc2c1 | 7.8 | 4.5 | – | – | –
3.9 | 3.4 | 3.6 | CCN(CC)c1ccc2cc(C(=O)NCCCOc3cc4c(cc3OC)C(=O)N3CCC[C@H]3C=N4)c(=O)oc2c1 | 3.2 | 1.4 | 1.5 | – | –
– | – | – | COc1cc2c(cc1C)N=C[C@@H]1CCCN1C2=O | – | – | – | inactive | inactive

SMILES | ΔTm (DNA [2]) [°C] | ΔTm (DNA [3]) [°C] | ΔTm (DNA [4]) [°C] | IC50 (OVCAR-5 [1]) [µM] | IC50 (LOX IMVI [5]) [µM] | IC50 (LOX IMVI [6]) [µM] | Activity (LOX IMVI [7]) | Activity (OVCAR-5 [8])
COc1cc2c(cc1O)N=C[C@@H]1CCCN1C2=O | 0.8 | 0.5 | 0.7 | – | – | – | – | –
